Source: ChEMBL document CHEMBL4308835, “Fluorine-Substituted Pyrrolo[2,3- d]Pyrimidine Analogues with Tumor Targeting via Cellular Uptake by Folate Receptor α and the Proton-Coupled Folate Transporter and Inhibition of de Novo Purine Nucleotide Biosynthesis” (J Med Chem, 2018)
Activity calls are given as the source filed them. The calls are words filed in the database; no cut-off is given here.

Assays:
IGROV-1 [1] = assay: Antiproliferative activity against FRalpha […] human IGROV1 KD10 cells after 96 hrs by Cell-Titer Blue assay; format: functional, cell-based; conditions: IGROV-1, 96 h
[2] = target: T1, Proton-coupled folate transporter (Homo sapiens) (UniProt Q96NT5); assay: Inhibition of human PCFT expressed in Chinese hamster R2/PCFT4 cells assessed as reduction in [3H]MTX uptake at pH 5.5 at 10 uM measured over 2 mins relative to control; format: cell-based
T1 sequence (whole entry): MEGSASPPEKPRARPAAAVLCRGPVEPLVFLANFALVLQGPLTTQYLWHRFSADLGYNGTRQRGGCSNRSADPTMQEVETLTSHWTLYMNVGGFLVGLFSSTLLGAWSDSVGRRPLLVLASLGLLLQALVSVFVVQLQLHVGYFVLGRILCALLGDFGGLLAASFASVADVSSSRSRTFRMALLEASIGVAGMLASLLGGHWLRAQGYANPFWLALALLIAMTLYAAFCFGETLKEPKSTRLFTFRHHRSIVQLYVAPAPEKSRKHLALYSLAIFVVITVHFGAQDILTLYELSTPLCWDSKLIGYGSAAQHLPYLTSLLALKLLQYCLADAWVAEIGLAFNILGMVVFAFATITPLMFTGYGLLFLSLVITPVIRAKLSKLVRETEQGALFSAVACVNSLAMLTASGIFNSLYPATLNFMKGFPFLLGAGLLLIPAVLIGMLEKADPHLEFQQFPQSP

[3] = target: T2, Reduced folate transporter (Homo sapiens) (UniProt P41440); assay: Inhibition of human RFC2 expressed in human HeLa R1-11 cells assessed as reduction in [3H]MTX uptake at pH 7.2 at 1 uM measured over 2 mins relative to control; format: cell-based
T2 sequence (whole entry): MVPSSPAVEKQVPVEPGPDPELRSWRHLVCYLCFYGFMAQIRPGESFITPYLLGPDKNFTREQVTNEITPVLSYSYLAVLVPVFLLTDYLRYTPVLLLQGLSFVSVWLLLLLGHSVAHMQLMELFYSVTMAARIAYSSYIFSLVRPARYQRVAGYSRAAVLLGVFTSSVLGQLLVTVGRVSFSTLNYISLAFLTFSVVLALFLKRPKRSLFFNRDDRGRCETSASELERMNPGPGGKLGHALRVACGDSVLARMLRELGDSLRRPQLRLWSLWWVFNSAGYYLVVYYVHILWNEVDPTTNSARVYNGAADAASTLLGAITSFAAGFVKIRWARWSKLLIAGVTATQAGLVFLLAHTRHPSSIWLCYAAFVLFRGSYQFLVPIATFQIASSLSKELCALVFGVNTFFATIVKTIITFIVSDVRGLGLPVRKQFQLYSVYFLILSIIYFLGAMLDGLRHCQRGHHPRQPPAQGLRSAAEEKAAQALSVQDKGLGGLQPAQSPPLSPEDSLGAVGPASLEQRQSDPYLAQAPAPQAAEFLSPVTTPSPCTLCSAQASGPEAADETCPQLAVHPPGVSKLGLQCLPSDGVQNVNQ

[4] = target: T2, Reduced folate transporter (Homo sapiens); assay: Inhibition of human RFC2 expressed in human HeLa R1-11 cells assessed as reduction in [3H]MTX uptake at pH 7.2 at 10 uM measured over 2 mins relative to control; format: cell-based
[5] = target: T1, Proton-coupled folate transporter (Homo sapiens); assay: Inhibition of human PCFT expressed in Chinese hamster R2/PCFT4 cells assessed as reduction in [3H]MTX uptake at pH 5.5 at 1 uM measured over 2 mins relative to control; format: cell-based
[6] = target: Folate receptor alpha (Homo sapiens) (UniProt P15328); assay: Displacement of [3H]folic acid from human FRalpha expressed in Chinese hamster RT16 cells at 10 to 1000 nM after 15 mins; format: cell-based
Procedure, shortened: (§1)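 RT16 (FRα) or D4 (FRβ) CHO cells at ~80% confluence were washed with PBS at 4 °C, then with pH 3.5 acetate buffer to strip bound folate, then HEPES-buffered saline pH 7.4. Cells were incubated with 50 nM [³H]folic acid plus competitor (10–1000 nM) for 15 min at 4 °C, washed, and solubilized in NaOH. Bound radioactivity was normalized to protein.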

[7] = target: T3, Proton-coupled folate transporter (Homo sapiens, UniProt Q96NT5); assay: Inhibition of human PCFT expressed in Chinese hamster R2/PCFT4 cells assessed as reduction in [3H]MTX uptake at pH 5.5 measured over 2 mins by Dixon plot analysis; format: cell-based
T3 sequence (Q96NT5 whole entry): T1 sequence (whole entry)
Procedure, shortened: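 Competitor concentrations ranged from 0.05 to 0.5 μM. Ki was obtained by Dixon plot. Mean ± SE of four independent experiments.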

[8] = target: T1, Proton-coupled folate transporter (Homo sapiens); assay: Inhibition of human PCFT expressed in Chinese hamster R2/PCFT4 cells assessed as reduction in [3H]MTX uptake at pH 5.5 at 1 to 10 uM measured over 2 mins; format: cell-based
A2780 = assay: Antiproliferative activity against human A2780 cells after 96 hrs by Cell-Titer Blue assay; format: functional, cell-based; conditions: A2780, 96 h
IGROV-1 [9] = assay: Antiproliferative activity against wild type human IGROV1 cells after 96 hrs by Cell-Titer Blue assay; format: functional, cell-based; conditions: IGROV-1, 96 h
IGROV-1 [10] = assay: Antiproliferative activity against FRalpha […] human IGROV1 KD4 cells after 96 hrs by Cell-Titer Blue assay; format: functional, cell-based; conditions: IGROV-1, 96 h
IGROV-1 [11] = assay: Antiproliferative activity against human IGROV1 cells harboring non targeted control shRNA sequence after 96 hrs by Cell-Titer Blue assay; format: functional, cell-based; conditions: IGROV-1, 96 h
IGROV-1 [12] = assay: Anticlonogenic activity against human IGROV1 cells incubated for 24 hrs followed by compound wash out and measured after 10 days by methylene blue staining-based assay; format: functional, cell-based
Procedure, shortened: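 IGROV1 cells plated in folate-free RPMI 1640 (pH 7.2), 10% dialyzed FBS, 25 nM LCV. After 24 h adherence, exposed to drug (0–20 μM) for 24 h at pH 6.8 (25 mM PIPES/25 mM HEPES). Washed, then grown drug-free at pH 7.2 (100 mM HEPES) with 25 nM LCV for up to 10 days at 37 °C. Colonies stained with methylene blue and counted electronically. Values normalized to vehicle controls. Triplicate experiments.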

[13] = target: T4, Trifunctional purine biosynthetic protein adenosine-3 (Homo sapiens, UniProt P22102); assay: Inhibition of GARFTase in human IGROV1 cells assessed as decrease in incorporation of [14C(U)glycine into [14C]formyl GAR formation after 24 hrs; format: cell-based
T4 sequence (P22102 whole entry): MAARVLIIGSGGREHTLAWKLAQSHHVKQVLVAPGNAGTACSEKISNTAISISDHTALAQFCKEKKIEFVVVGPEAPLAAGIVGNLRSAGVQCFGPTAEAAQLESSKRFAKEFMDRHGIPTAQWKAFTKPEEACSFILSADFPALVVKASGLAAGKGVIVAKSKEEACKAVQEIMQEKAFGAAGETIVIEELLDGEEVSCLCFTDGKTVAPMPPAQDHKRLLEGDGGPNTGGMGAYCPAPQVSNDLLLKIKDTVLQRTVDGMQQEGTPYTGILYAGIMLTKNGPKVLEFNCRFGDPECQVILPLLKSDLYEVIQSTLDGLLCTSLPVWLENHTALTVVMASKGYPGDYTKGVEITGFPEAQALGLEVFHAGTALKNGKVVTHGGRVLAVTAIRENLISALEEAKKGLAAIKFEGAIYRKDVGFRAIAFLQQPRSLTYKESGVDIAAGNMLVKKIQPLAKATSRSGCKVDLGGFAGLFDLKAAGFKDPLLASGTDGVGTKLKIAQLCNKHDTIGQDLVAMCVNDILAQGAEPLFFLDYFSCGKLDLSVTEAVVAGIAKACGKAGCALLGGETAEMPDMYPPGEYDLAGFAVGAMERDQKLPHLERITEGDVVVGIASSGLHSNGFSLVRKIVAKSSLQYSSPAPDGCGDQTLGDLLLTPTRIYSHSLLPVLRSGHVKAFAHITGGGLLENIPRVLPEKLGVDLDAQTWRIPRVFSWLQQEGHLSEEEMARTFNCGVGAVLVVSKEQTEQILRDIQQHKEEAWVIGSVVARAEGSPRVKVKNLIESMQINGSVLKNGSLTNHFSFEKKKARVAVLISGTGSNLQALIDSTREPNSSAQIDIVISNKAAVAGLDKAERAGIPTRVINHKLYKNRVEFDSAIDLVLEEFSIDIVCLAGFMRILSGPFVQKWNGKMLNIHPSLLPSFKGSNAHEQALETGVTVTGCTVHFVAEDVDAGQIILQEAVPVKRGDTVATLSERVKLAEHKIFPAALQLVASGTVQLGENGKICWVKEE

[14] = Antiproliferative activity in Chinese hamster R2 cells deficient in RFC, PCFT, and FRalpha assessed as reduction in cell growth after 96 hrs by Cell-Titer Blue assay; format: cell-based; conditions: Cricetulus griseus, R2, 96 h
IGROV-1 [15] = assay: Antiproliferative activity against human IGROV1 cells at 1 to 1000 nM in presence of 320 uM AICA after 96 hrs by Cell-Titer Blue assay; format: functional, cell-based
Procedure, shortened: (§2)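 IGROV1 cells, 2000/well, in folate-free RPMI 1640 with 10% dialyzed FBS, L-glutamine, 25 nM LCV. A range of drug concentrations was given with thymidine (10 μM), adenosine (60 μM) or AICA (320 μM) added. After 96 h, proliferation was measured by Cell-Titer Blue fluorescence. At least triplicate experiments.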

IGROV-1 [16] = assay: Antiproliferative activity against human IGROV1 cells at 1 to 1000 nM in presence of 60 uM adenosine after 96 hrs by Cell-Titer Blue assay; format: functional, cell-based; procedure, shortened: as §2
IGROV-1 [17] = assay: Antiproliferative activity against human IGROV1 cells at 1 to 1000 nM in presence of 10 uM thymidine after 96 hrs by Cell-Titer Blue assay; format: functional, cell-based; procedure, shortened: as §2
[18] = target: Folate receptor beta (Homo sapiens) (UniProt P14207); assay: Displacement of [3H]folic acid from human FRbeta expressed in Chinese hamster D4 cells at 10 to 1000 nM after 15 mins; format: cell-based; procedure, shortened: as §1
[19] = target: T2, Reduced folate transporter (Homo sapiens); assay: Inhibition of human RFC2 expressed in human HeLa R1-11 cells assessed as reduction in [3H]MTX uptake at pH 7.2 at 10 uM measured over 2 mins relative to control

Chain of Folate receptor alpha (Homo sapiens) (P15328 25-234 limits assumed): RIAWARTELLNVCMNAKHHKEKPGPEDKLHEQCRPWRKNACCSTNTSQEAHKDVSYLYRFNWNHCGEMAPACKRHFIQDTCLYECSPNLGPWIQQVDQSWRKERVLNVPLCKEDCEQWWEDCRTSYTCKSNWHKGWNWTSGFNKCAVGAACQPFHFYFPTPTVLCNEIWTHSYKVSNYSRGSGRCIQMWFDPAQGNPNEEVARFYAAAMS
Chain of Folate receptor beta (Homo sapiens) (P14207 17-230 limits assumed): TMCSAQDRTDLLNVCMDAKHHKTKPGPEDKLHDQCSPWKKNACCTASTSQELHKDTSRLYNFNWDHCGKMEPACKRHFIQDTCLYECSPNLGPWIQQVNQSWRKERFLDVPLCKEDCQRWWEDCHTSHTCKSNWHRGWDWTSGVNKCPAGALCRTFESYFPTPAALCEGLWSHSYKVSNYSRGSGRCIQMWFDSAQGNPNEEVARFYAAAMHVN

| Compound | IC50 (IGROV-1 [1]) [nM] | inhibition [2] | inhibition [3] | inhibition [4] | inhibition [5] | inhibition [6] | Ki [7] [nM] | inhibition [8] | IC50 (A2780) [nM] | IC50 (IGROV-1 [9]) [nM] | IC50 (IGROV-1 [10]) [nM] | IC50 (IGROV-1 [11]) [nM] | IC50 (IGROV-1 [12]) [nM] | IC50 [13] [nM] | IC50 [14] [nM] | Activity (IGROV-1 [15]) | Activity (IGROV-1 [16]) | Activity (IGROV-1 [17]) | inhibition [18] | inhibition [19] [%] |
| --- | --- | --- | --- | --- | --- | --- | --- | --- | --- | --- | --- | --- | --- | --- | --- | --- | --- | --- | --- | --- |
| Nc1nc2[nH]c(CCCCc3ccc(C(=O)N[C@@H](CCC(=O)O)C(=O)O)nc3)cc2c(=O)[nH]1 | 30.5 | Active | inactive | inactive | Active | Active | 240 | Active | 5.42 | 1.87 | 64.1 | 1.55 | – | – | – | – | – | – | – | – |
| Nc1nc2[nH]c(CCCCc3ccc(C(=O)N[C@@H](CCC(=O)O)C(=O)O)cc3)cc2c(=O)[nH]1 | > 1000 | – | inactive | inactive | – | – | – | – | 14.2 | – | – | – | – | – | – | – | – | – | – | – |
| Nc1nc(N)c2nc(CNc3ccc(C(=O)N[C@@H](CCCNC(=O)c4ccccc4C(=O)O)C(=O)O)cc3)cnc2n1 | – | Active | inactive | inactive | Active | – | – | Active | – | – | – | – | – | – | – | – | – | – | – | – |
| Nc1nc2[nH]cc(CCc3ccc(C(=O)N[C@@H](CCC(=O)O)C(=O)O)cc3)c2c(=O)[nH]1 [PEMETREXED] | 22.2 | – | inactive | inactive | – | – | – | – | 39.4 | 104 | 46.6 | 71 | > 20000 | – | – | – | – | – | – | – |
| Nc1nc2[nH]c(CCCCc3cnc(C(=O)N[C@@H](CCC(=O)O)C(=O)O)c(F)c3)cc2c(=O)[nH]1 | > 1000 | 90 to 95% | inactive | inactive | 60 to 85% | Active | – | – | – | – | > 1000 | – | – | 2 | > 1000 | inactive | inactive | Active | – | – |
| Nc1nc2[nH]c(CCCCc3ccc(C(=O)N[C@@H](CCC(=O)O)C(=O)O)c(F)c3)cc2c(=O)[nH]1 | – | 90 to 95% | inactive | inactive | 60 to 85% | Active | – | – | – | – | – | – | – | – | – | inactive | inactive | Active | – | – |
| Nc1nc2[nH]c(CCCCc3csc(C(=O)N[C@@H](CCC(=O)O)C(=O)O)c3)cc2c(=O)[nH]1 | > 1000 | Active | inactive | inactive | Active | Active | 360 | Active | 28.8 | 54.3 | > 1000 | 40.7 | – | – | > 1000 | – | – | – | Active | – |
| Nc1nc2[nH]c(CCCc3ccc(C(=O)N[C@@H](CCC(=O)O)C(=O)O)cc3)cc2c(=O)[nH]1 | – | Active | inactive | inactive | Active | – | 630 | Active | 2.72 | – | – | – | – | – | > 1000 | inactive | inactive | Active | – | – |
| Nc1nc2[nH]c(CCCc3csc(C(=O)N[C@@H](CCC(=O)O)C(=O)O)c3F)cc2c(=O)[nH]1 | 42.2 | 90 to 95% | – | < 30% | 60 to 85% | Active | 70 | Active | 7.6 | 6.92 | 85.6 | 5.61 | – | 1.2 | 20.5 | – | – | – | Active | < 30 |
